# An excerpt weighted towards active compounds, which were near 3% of everything screened.
# NPY Y1 blocker: NPY-Y1 receptor antagonists, primary screen, cell-based | 1% of 200,000 active | AID 1040, 2008 | inhibition, % at 3.6 µM | HEK293-CNG Y1 cells, membrane potential fluorescence; NPY at EC95, then isoproterenol;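 active means inhibition above the campaign mean inhibition of all tested compounds plus 3 SD, cut at about 20% in these data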;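 further: 0% = DMSO wells given NPY plus isoproterenol and 100% = isoproterenol alone without NPY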
#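 Material: HEK293 cells with Y1 receptor plus CNG channel; times: compound incubation 1 h at room temperature, readout 45 min post-stimulation; signal: fluorescence, membrane potential probe; read-out basis: fluorescence ratio normalized to % inhibition between controls; benchmarks: full-block control isoproterenol-only wells, zero-block control NPY plus isoproterenol wells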
# NPY-Y2 antag: NPY-Y2 receptor antagonists, primary screen, cell-based. Neuropeptide Y receptor type 2 (Homo sapiens), P49146. NPY-Y2 expressing cells, antagonist mode. inhibition, % at 2.7 µM. 0.99% of 140,000 active. AID 793, 2007; in the data active means inhibition above about 17%;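 further: 0% = vehicle with agonist challenge and 100% = reference antagonist with challenge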
# Target sequence (P49146 whole entry, looked up): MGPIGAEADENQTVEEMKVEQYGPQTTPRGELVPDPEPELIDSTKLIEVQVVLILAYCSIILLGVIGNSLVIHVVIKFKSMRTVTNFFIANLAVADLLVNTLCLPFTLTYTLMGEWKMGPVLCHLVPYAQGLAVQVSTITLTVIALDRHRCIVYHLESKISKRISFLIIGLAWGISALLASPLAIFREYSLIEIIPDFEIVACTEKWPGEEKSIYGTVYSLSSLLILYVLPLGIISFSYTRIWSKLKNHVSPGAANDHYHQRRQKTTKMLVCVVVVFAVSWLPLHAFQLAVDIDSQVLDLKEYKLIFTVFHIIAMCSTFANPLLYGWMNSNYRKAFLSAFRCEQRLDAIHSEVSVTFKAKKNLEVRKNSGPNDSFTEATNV
# Hsp70 activator: Hsp70 transcriptional activators, primary screen, cell-based, HeLa, Hsp70 promoter luciferase, luminescence, 10 µM | activation, % at 10 µM | HeLa Hsp70 promoter luciferase reporter; scaled: vehicle 0, proteasome-inhibitor control 100% | AID 1203, 2008 | 0.04% of 200,000 active;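 active means activation above the mean across all tested compounds plus 3 SD, cutoff set per campaign, cut at about 5.5% in these data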;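 further: 100% = MG132 at 30 µM as the positive control and 0% = DMSO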
# Wee1 degr inh: Wee1 degradation inhibitors, primary screen, cell-based, HeLa, Wee1K328M-luciferase, luminescence; HeLa Luc-Wee1K328M stability; 100% = proteasome inhibitor MG132 effect; 1.2% of 220,000 active; reporter increase, % at 5 µM; AID 1321, 2008; Wee1-like protein kinase (Homo sapiens), P30291;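 active means activation above the mean of all tested compounds plus 3 SD, set per screening run, cut at about 8.8% in these data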;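 further: cells exposed to compound for 20 h before luminescence read; 0% = DMSO alone and 100% = MG132 at 30 µM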
# NPY-Y2 PAM-ag: NPY-Y2 potentiators or agonists, primary screen, cell-based. cells expressing NPY-Y2, potentiator/agonist read-out. activation, % at 3.6 µM. 0.45% of 220,000 active. AID 1359, 2008; in the data active means activation above about 27%;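 further: cells stimulated with NPY near EC25 plus isoproterenol at EC100; 0% = vehicle plus submaximal agonist and 100% = vehicle plus saturating agonist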
# NPY-Y1 PAM-ag: NPY-Y1 receptor potentiators or agonists, primary screen, cell-based; NPY-Y1 expressing cells, potentiator/agonist activation; AID 1304, 2008; Neuropeptide Y receptor type 1 (Homo sapiens), P25929; activation, % at 3.6 µM; 0.37% of 220,000 active; in the data active means activation above about 33%, passing the limit was not always enough;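 further: cells stimulated with NPY at EC10 then isoproterenol at EC100; 0% = low agonist plus stimulus and 100% = saturating agonist plus stimulus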
# An asterisk follows results filed as active; x = no result shown.
SMILES,NPY Y1 blocker,NPY-Y2 antag,Hsp70 activator,Wee1 degr inh,NPY-Y2 PAM-ag,NPY-Y1 PAM-ag
Cc1cccc(N/C(N)=N/c2nc(CSc3ccc(Cl)cc3)cc(=O)[nH]2)c1,x,x,x,11*,-1,-32
CCCn1c(-c2ccc(OC)cc2)nc2ccccc21,7,4,0,2,-10,11
S=C(Nc1ccccc1)N1CCCN1c1ccccc1,x,x,x,-1,-3,2
COc1cc(CC(=O)Nc2ccccc2N2CCCCC2)cc(OC)c1OC,-2,x,0,9.4*,7,5
Cc1ccc(CN2CCCC(CO)(Cc3ccccc3C)C2)s1 (stereo not given),13,x,0,8.9*,-26,-15
CCOC(=O)N1CCN(C(=O)c2cc3c(s2)-c2ccc(Cl)cc2S(=O)(=O)C3)CC1,6,x,0,10*,-3,0
CC(C)CN(Cc1cc(=O)oc2cc(-c3ccccc3)c(O)cc12)CC(C)C,x,x,x,9.3*,-27,-1
COc1ccc(OCCn2nnc(-c3ccc(Cl)cc3)n2)cc1,0,10,0,16*,3,-5
Cc1cc(C)c(OCC(O)CNC(C)(C)C)c(C)c1 (stereo not given),-9,x,0,1,87*,84*
CC(CS(=O)(=O)c1ccccc1[N+](=O)[O-])N1CCOCC1 (stereo not given),-4,x,0,0,5,6
COC(=O)c1cc(NC(=O)CC2SC(=Nc3ccccc3)N(CCc3c[nH]c4ccccc34)C2=O)cc(C(=O)OC)c1 (stereo not given),-8,-4,0,1,35*,47*
O=C(N/C(=C\c1cccc([N+](=O)[O-])c1)C(=O)N1CCCCC1)c1cccs1,7,1,0,1,-7,-1
Nc1ccc(C(=O)OCC(=O)Nc2ccc3c(c2)OCO3)cc1[N+](=O)[O-],2,2,1,11*,-4,-21
OC(CNCc1ccc2c(c1)OCO2)COc1ccc(F)cc1 (stereo not given),x,x,x,4,-28,-17
O=C(NC(=S)Nc1ccc(CN2CCOCC2)cc1)c1cc2ccccc2o1,-5,x,0,2,0,-5
Brc1ccc(-c2nnc(-c3ccccc3Br)o2)cc1,10,7,0,-2,-7,-13
CC(=O)NC(C)CCc1ccccc1 (stereo not given),x,x,x,0,-12,-7
N/C(=N\OC(=O)c1cccs1)c1ccc(Cl)cc1,x,x,x,8,1,-3
CCn1c(COc2ccccc2)nc2ccccc21,-4,0,1,-3,-11,-4
CN(CCC(=O)Nc1ccc2c(c1)OCO2)Cc1ccccc1,-8,-1,0,10*,2,11
O=C(NC1CCC(O)CC1)c1ccc(-c2ccc([N+](=O)[O-])cc2)o1 (stereo not given),x,x,x,2,-12,10
O=C1CC(c2ccccc2)CC(O)=C1C=NCc1ccccc1Cl (stereo not given),14,6,2,9.3*,-31,-10
Fc1ccccc1NC(=S)N/N=C/c1ccccc1Br,3,15,0,11*,-19,-8
CC1=NN(c2nc(-c3ccc(C)cc3)cs2)C(=O)C1N=Nc1ccc2ccccc2c1 (stereo not given),-1,2,0,-1,9,2
CN(C(=O)CSc1ncc(C(F)(F)F)cc1Cl)c1c(N)n(Cc2ccccc2)c(=O)[nH]c1=O,3,x,0,0,-8,-3
SMILES,NPY Y1 blocker,NPY-Y2 antag,Hsp70 activator,Wee1 degr inh,NPY-Y2 PAM-ag,NPY-Y1 PAM-ag
COc1cc(C=NCC2OCCc3ccccc32)cc(OC)c1 (stereo not given),-1,2,0,-2,-9,-25
O=S(=O)(c1cnc[nH]1)N1CCc2ccccc21,-1,0,0,2,-11,-6
C=CCn1cc(C(=O)NCc2ccco2)c(=O)c2cc(S(=O)(=O)N3CCCCCC3)ccc21,-5,-1,0,0,2,-9
O=C(COC(=O)CNC(=O)c1ccco1)Nc1ccccc1OC(F)F,-2,x,0,-1,-8,5
CCOc1ccc(NC(=O)C2CC(=O)OC2c2ccccc2)cc1 (stereo not given),3,x,0,-2,4,11
COc1ccc(CC(=O)N2CCN(c3ccc(C4=NNC(=O)CC4C)cc3)CC2)cc1 (stereo not given),79*,83*,0,0,-23,-79
CCc1cc(=O)oc2cc(C)cc(OCC(=O)C(C)(C)C)c12,3,x,-1,-4,-6,-9
FC(F)(F)c1cccc(NC(=S)N2CCCCCC2)c1,7,x,0,-5,6,5
Cn1c(=O)oc2cc(S(=O)(=O)NCc3ccccc3)ccc21,-4,2,0,-3,-8,-20
Cc1c(C(=O)Oc2cccc3ccccc23)cnn1-c1ccccc1,-1,18*,0,-2,4,-22
CC(CNCc1ccc2c(c1)OCO2)NCc1ccc2c(c1)OCO2 (stereo not given),24*,19*,0,0,-20,-37
O=C(Nc1ccc(CN2CCOCC2)cc1)c1cc2ccccc2o1,5,2,0,10*,-17,-19
O=C(CN(Cc1ccccc1)S(=O)(=O)c1ccc(Br)cc1)NCc1ccco1,6,6,0,-3,1,7
CC1CCC(C(C)C)C(OCC(O)CN2CCOCC2)C1 (stereo not given),-7,4,0,0,76*,74*
CC(=O)Nc1ccc(S(=O)(=O)N(C)c2ccc(OCC(=O)OCC(=O)Nc3ccc(OC(F)F)cc3)cc2)cc1,x,x,x,2,2,9
Cc1ccc(CN(c2ccc(C(=O)N3CCOCC3)cc2)S(C)(=O)=O)cc1,-3,6,0,10.0*,-2,-3
COc1ccc(C(=O)NNC(=O)CCn2nnc(-c3ccc(Cl)cc3)n2)cc1OC,16,x,0,-1,-22,-10
COc1ccc(/C(N)=N/OC(=O)c2cccs2)cc1,x,x,x,10.0*,14,16
COc1ccc(OC)c(/C=C2\SC(=S)N(C(C(=O)O)c3ccccc3)C2=O)c1 (stereo not given),x,x,x,9.7*,-39,-10
COCCN1C(=O)C(CC(=O)Nc2ccc(C(=O)O)cc2)SC1=Nc1ccccc1 (stereo not given),-2,3,0,-2,13,6
CN1CCN(C(=O)C2=C[C@@H](c3ccc(Br)cc3)C[C@@H](OCc3ccc(CO)cc3)O2)CC1,3,x,0,9.8*,-7,5
Cc1ccc(C)c(Sc2ccc(NC(=O)CCl)cc2)c1,0,3,0,16*,8,4

# Assay outcomes deposited in PubChem BioAssay by The Scripps Research Institute Molecular Screening Center.
